The target of experiment [1] is T1, Geranylgeranyl pyrophosphate synthase (Homo sapiens) (UniProt O95749).
T1 sequence (whole entry): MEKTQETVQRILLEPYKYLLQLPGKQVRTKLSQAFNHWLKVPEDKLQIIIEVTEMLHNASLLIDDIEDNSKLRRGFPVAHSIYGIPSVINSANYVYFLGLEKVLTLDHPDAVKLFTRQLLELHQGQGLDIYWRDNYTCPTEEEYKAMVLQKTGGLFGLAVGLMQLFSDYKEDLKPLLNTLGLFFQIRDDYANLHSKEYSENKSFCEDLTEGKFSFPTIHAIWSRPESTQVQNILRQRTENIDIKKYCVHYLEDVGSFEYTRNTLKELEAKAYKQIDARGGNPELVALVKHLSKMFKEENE
In words: Inhibition of GGDPS in human RPMI-8226 cells assessed as disruption of Rap1a geranylgeranylation at 10 uM after 48 hrs by western blot analysis. The class given is cell-based. An outline of the steps: (§1)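 RPMI-8226 human myeloma cells exposed 48 h to test agent. For Rap1a, RIPA whole-cell lysate probed with an antibody recognising only unmodified Rap1a, β-tubulin as loading control. Rab6 read from Triton X-114 aqueous versus detergent fractions, with β-tubulin for aqueous and calnexin for detergent loading. Equal protein by BCA, SDS-PAGE/immunoblot with ECL. Blots representative of two independent experiments.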
In general terms: In western blotting, separated proteins are transferred to a membrane and probed.

In experiment [2] the target is T1, Geranylgeranyl pyrophosphate synthase (Homo sapiens). In words: Inhibition of GGDPS in human RPMI-8226 cells assessed as disruption of Rab6 geranylgeranylation at 10 uM after 48 hrs by western blot analysis. The class given is cell-based. An outline of the steps: as §1
Experiment [3] deals with T2, Farnesyl pyrophosphate synthase (Homo sapiens) (UniProt P14324).
T2 sequence (whole entry): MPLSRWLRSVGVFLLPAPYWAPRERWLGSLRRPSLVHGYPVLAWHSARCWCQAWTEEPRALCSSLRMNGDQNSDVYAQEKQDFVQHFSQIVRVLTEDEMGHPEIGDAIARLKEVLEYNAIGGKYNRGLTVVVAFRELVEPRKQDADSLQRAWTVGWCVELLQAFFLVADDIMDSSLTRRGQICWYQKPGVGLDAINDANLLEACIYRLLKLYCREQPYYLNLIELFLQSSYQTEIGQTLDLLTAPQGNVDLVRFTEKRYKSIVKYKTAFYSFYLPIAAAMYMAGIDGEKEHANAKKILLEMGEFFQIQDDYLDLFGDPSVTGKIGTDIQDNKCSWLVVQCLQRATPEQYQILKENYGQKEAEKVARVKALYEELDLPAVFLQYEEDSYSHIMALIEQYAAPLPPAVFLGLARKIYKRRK
In words: Inhibition of FDPS in human RPMI-8226 cells assessed as disruption of Ras farnesylation after 48 hrs by western blot analysis. The format is cell-based.

For experiment [4], the target named is T3, Geranylgeranyl pyrophosphate synthase (Homo sapiens, UniProt O95749).
T3 sequence (O95749 whole entry): T1 sequence (whole entry)
In words: Inhibition of recombinant GGDPS (unknown origin) assessed as decrease in radiolabeld GGPP level using FPP and [14C]IPP as substrate treated with enzyme for 10 mins prior to substrate challenge for 30 mins by liquid scintillation counting analysis. An outline of the steps: (§2)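 Enzyme (10 nM FDPS or 20 nM GGDPS) preincubated with compound 10 min at room temperature in 50 mM Tris-HCl pH 7.7, 20 mM MgCl2, 5 mM TCEP, 5 µg/mL BSA. Started with 10 µM GPP (FDPS) or 10 µM FPP (GGDPS) plus 10 µM [14C]-IPP; 37 °C, 30 min. Stopped with saturated NaCl, butanol-extracted, counted. IC50 from concentration-response curves.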

The target of experiment [5] is T4, Farnesyl pyrophosphate synthase (Homo sapiens, UniProt P14324).
T4 sequence (P14324 whole entry): T2 sequence (whole entry)
In words: Inhibition of recombinant FDPS (unknown origin) assessed as decrease in radiolabeld […] level using GPP and [14C]IPP as substrate treated with enzyme for 10 mins prior to substrate challenge for 30 mins by liquid scintillation counting analysis. Put shortly:
as §2

The target of experiment [6] is Protein farnesyltransferase (Homo sapiens, UniProt P49354+P49356). In words: Inhibition of recombinant FTase (unknown origin) assessed as decrease in prenylated fluorescent peptides level using dansyl-GCVLS and FPP as substrate after 1 hr by HPLC-fluorescence detection analysis. The class given is protein-complex assay. An outline of the steps: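 3 nM recombinant FTase started reaction in pH 7.5 Tris buffer with DTT, 10 mM MgCl2, 10 µM ZnCl2, 0.04% DDM, plus 10 µM FPP and 5 µM dansyl-GCVLS. Run 1 h at 30 °C, stopped with acetonitrile/5% HCl, centrifuged. Prenylated peptide quantified by HPLC-fluorescence. IC50 taken from concentration-response curves.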

The target of experiment [7] is Geranylgeranyl transferase type I (Homo sapiens, UniProt P49354+P53609). In words: Inhibition of recombinant GGTase 1 (unknown origin) assessed as decrease in prenylated fluorescent peptides level using dansyl-GCVLS and GGPP as substrate after 1 hr by HPLC-fluorescence detection analysis. Put shortly:
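Reaction started by adding 12 nM recombinant GGTase I to pH 7.5 Tris buffer with DTT, 5 mM MgCl2, 50 µM ZnCl2, 10 mM KCl, 0.04% DDM, 10 µM GGPP and 7 µM dansyl-GCVLS. Incubated 1 h at 30 °C, then acid-acetonitrile quench. Prenylated peptide measured by HPLC with fluorescence. IC50 from concentration-response curves.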

Experiment [8] can be described thus: Inhibition of recombinant GGTase 2 (unknown origin) using recombinant Rab1A and [3H]GGPP as substrate after 20 mins by liquid scintillation counting analysis in presence of recombinant REP-2. More on the design: species or system Homo sapiens. An outline of the steps:
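30 nM recombinant GGTase II with 2 µM His-tagged Rab1A (E. coli-expressed, Ni-NTA purified) and 1 µM REP-2 in HEPES buffer with MgCl2, DTT, NP-40. Started with 5 µM [3H]-GGPP, 20 min at 37 °C, ended with HCl/EtOH. Filtered on P-81 paper, washed and scintillation counted. Tested up to 1 mM.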

Experiment [9] addresses T1, Geranylgeranyl pyrophosphate synthase (Homo sapiens). The following applies: RPMI-8226, 1 uM.
Experiment [10] shares this target. The following applies: RPMI-8226, 10 uM.
The target is the same in experiment [11]. The following applies: RPMI-8226, 10 uM. This is another data set of the same source.
Experiment [12] has the same target. The following applies: RPMI-8226, 10 uM. This is another data set of the same source.
Experiment [13] shares this target. Particulars: RPMI-8226, 1 uM. This is another data set of the same source.
The target is the same in experiment [14]. Particulars: RPMI-8226, 1 uM. The source holds these as a separate data set.
Experiment [15] has the same target. The following applies: RPMI-8226, 10 uM. The source holds these as a separate data set.
The target in experiment [16] is T5, 3-hydroxy-3-methylglutaryl-coenzyme A reductase (Homo sapiens) (UniProt P04035).
T5 sequence (whole entry): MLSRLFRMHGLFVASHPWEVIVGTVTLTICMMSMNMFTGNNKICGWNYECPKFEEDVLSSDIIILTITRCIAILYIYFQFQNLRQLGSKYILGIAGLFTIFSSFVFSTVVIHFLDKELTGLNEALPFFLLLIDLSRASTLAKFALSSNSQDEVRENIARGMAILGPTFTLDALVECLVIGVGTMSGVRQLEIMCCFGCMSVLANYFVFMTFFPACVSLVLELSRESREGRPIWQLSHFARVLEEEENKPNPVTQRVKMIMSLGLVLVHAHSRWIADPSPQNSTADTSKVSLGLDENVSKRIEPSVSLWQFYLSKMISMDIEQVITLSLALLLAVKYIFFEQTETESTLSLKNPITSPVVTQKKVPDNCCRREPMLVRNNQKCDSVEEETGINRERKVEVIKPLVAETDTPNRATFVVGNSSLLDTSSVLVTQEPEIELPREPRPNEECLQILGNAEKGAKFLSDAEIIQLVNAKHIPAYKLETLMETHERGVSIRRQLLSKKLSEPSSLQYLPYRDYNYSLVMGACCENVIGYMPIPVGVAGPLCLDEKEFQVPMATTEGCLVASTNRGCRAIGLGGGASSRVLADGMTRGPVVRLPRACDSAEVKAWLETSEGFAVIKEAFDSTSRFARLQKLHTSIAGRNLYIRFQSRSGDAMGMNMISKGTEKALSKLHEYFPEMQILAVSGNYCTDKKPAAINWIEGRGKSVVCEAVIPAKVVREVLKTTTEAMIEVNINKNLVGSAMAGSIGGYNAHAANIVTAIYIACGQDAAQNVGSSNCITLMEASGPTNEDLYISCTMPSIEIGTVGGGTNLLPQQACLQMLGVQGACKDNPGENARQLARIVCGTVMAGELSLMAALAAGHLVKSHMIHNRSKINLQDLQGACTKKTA
In words: Inhibition of HMG-coA reductase in human RPMI-8226 cells assessed as disruption of Rap1a geranylgeranylation at 10 uM after 48 hrs by western blot analysis. The format is cell-based. Put shortly:
(§3)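 RPMI-8226 cells held 48 h with 10 µM inhibitor, with or without isoprenoid add-back (1 mM mevalonate, 10 µM FPP or 10 µM GGPP). RIPA whole-cell lysate immunoblotted with an antibody detecting only unmodified Rap1a, β-tubulin as loading control. Protein equalised by BCA. Two independent experiments.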

Experiment [17] deals with T5, 3-hydroxy-3-methylglutaryl-coenzyme A reductase (Homo sapiens). In words: Inhibition of HMG-coA reductase in human RPMI-8226 cells assessed as disruption of Rap1a geranylgeranylation at 10 uM after 48 hrs by western blot analysis in presence of 1 mM mevalonate. The class given is cell-based. An outline of the steps:
as §3

Experiment [18] has the same target. In words: Inhibition of HMG-coA reductase in human RPMI-8226 cells assessed as disruption of Rap1a geranylgeranylation at 10 uM after 48 hrs by western blot analysis in presence of 10 uM GGPP. The class given is cell-based. An outline of the steps: as §3

The source made the active and inactive calls. The calls are words filed in the database; no cut-off is given here. Some results are limits rather than exact numbers.

Broadly, the IC50 is the concentration at which inhibition is half-maximal. For `CC(C)=CCC[C@]1(C)O[C@@H]1Cn1cc(CC(P(=O)(O)O)P(=O)(O)O)nn1` (racemic), in experiment [1], the “disruption of Rap1a geranylgeranylation (active/not active)” value is “inactive”. In addition, the “disruption of Rab6 geranylgeranylation (active/not active)” value in [2] is “inactive”. Moreover, the inhibition entry in [3] was “inactive”. In addition, the IC50 in [4] is 17 µM; in experiment [5] it was 47 µM; in [6], 340 µM; in [7] it was 300 µM; in [8] it was over 1000 µM.

On to `CC(C)=CCC/C(C)=C\Cn1cc(CC(P(=O)(O)O)P(=O)(O)O)nn1`, for which the “disruption of Rap1a geranylgeranylation (active/not active)” value in experiment [1] is “Active”. Also, in experiment [2], the “disruption of Rab6 geranylgeranylation (active/not active)” value was “Active”. Further, the inhibition result in [3] and in experiment [10] was “inactive” each time. The IC50 is 79 µM in experiment [5], 400 µM in [6], 500 µM in experiment [7] and over 1000 µM in [8]. Also, the inhibition entry in [9], in [11], in experiment [12], in [13], in experiment [14] and in experiment [15] was “Active” in each case.

Consider `CC(C)=CCC/C(C)=C/CC(C/C=C(\C)CCC=C(C)C)(P(=O)(O)O)P(=O)(O)O`, for which, in experiment [1], the “disruption of Rap1a geranylgeranylation (active/not active)” value is “Active”. For the same compound, the “disruption of Rab6 geranylgeranylation (active/not active)” value in experiment [2] was “Active”. Besides, in experiment [3], the inhibition entry was “inactive”. Moreover, the inhibition result in [15] is “Active”.

As to `CC(C)=CCC/C(C)=C/Cn1cc(CC(P(=O)(O)O)P(=O)(O)O)nn1`, the “disruption of Rap1a geranylgeranylation (active/not active)” value in experiment [1] was “Active”. In addition, the inhibition result in [3], in experiment [13], in experiment [14] and in [15] was “inactive” throughout. Also, the 50% inhibitory concentration (IC50) is 57 µM in experiment [5], over 500 µM in [6], 340 µM in experiment [7] and over 1000 µM in [8].

Turning to `CC[C@H](C)C(=O)O[C@H]1C[C@@H](C)C=C2C=C[C@H](C)[C@H](CC[C@@H]3C[C@@H](O)CC(=O)O3)[C@H]21`, the inhibition entry in experiment [16] is “Active”. Further, the inhibition result in experiment [17] and in experiment [18] was “inactive” each time.

As to `CC(C)=CCC[C@@]1(C)O[C@@H]1Cn1cc(CC(P(=O)(O)O)P(=O)(O)O)nn1` (racemic), the “disruption of Rap1a geranylgeranylation (active/not active)” value in experiment [1] was “inactive”. In experiment [2], the “disruption of Rab6 geranylgeranylation (active/not active)” value is “inactive”. Besides, the inhibition result in [3] is “inactive”. In addition, the IC50 in experiment [4] was 23 µM; in experiment [5], 33 µM; in [6] it was 400 µM; in [7] it was 500 µM; in experiment [8] it was over 1000 µM.

Take `CC(C)=CCCC(C)=CCn1cc(CC(P(=O)(O)O)P(=O)(O)O)nn1` (mixture of isomers): the “disruption of Rap1a geranylgeranylation (active/not active)” value in experiment [1] was “Active”. Besides, the “disruption of Rab6 geranylgeranylation (active/not active)” value in [2] was “Active”. In addition, in experiment [3], the inhibition entry is “inactive”. For the same compound, the IC50 in experiment [5] is 84 µM; in experiment [6], 500 µM; in experiment [7], 200 µM; in [8], over 1000 µM. The inhibition result in [13], in [14] and in experiment [15] was “Active” in each case.

Values taken from ChEMBL document CHEMBL3259705, “Geranyl and neryl triazole bisphosphonates as inhibitors of geranylgeranyl diphosphate synthase” (Bioorg Med Chem, 2014).
